Assay results reported in ChEMBL document CHEMBL2151038, “Synthesis, characterization and biological evaluation of some novel 2,4-thiazolidinediones as potential cytotoxic, antimicrobial and antihyperglycemic agents” (Bioorg Med Chem Lett, 2012).
≈ marks a conversion by molar mass, not a printed value.

What was measured:
Rattus norvegicus [1] = experiment: Antihyperglycemic activity in streptozotocin-induced type 2 diabetic Wistar albino rat assessed as reduction in plasma glucose level at 50 mg/kg, po by glucometer; format: functional
Outline: (§1)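 Wistar albino rats of either sex, 150–200 g, fasted 16 h. Diabetes induced by nicotinamide 150 mg/kg, then STZ 65 mg/kg in citrate buffer pH 4.5. Glucose confirmed after 48 h. Groups of six. Oral dosing as 0.25% sodium CMC suspension at 10, 30 or 50 mg/kg. Rosiglitazone was the reference. Retro-orbital plasma glucose measured by glucometer before dosing and at 1, 2, 4, 6, 8, 12 and 24 h. Results as mean ± SEM, compared by ANOVA, t-test and Dunnett's test.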

Klebsiella pneumoniae = experiment: Antibacterial activity against Klebsiella pneumoniae NCIM 5082 after 24 hrs by NCCLS agar well diffusion method; format: functional; conditions: NCIM 5082, 24 h
Outline: (§2)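 Nutrient agar seeded with 0.1 mL bacterial suspension (10⁵ CFU/mL in 0.85% saline). 6 mm wells filled with 0.1 mL compound. Plates in triplicate, 37 ± 0.5 °C for 24 h. MIC = lowest concentration giving complete growth inhibition.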

Candida albicans = experiment: Antifungal activity against Candida albicans NCIM 3102 after 48 hrs by NCCLS agar well diffusion method; format: functional; conditions: NCIM 3102, 48 h
Outline: (§3)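 Spore suspensions in sterile distilled water adjusted to 10⁶ CFU/mL, 0.1 mL spread on potato-dextrose agar. 6 mm wells received 0.1 mL compound in 1% DMSO (final 16–512 µg/mL). Controls: 1% DMSO and ketoconazole (16 µg/mL). Triplicate plates, 48 h at 28 ± 0.2 °C. MIC = lowest concentration completely inhibiting growth.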

Penicillium chrysogenum = experiment: Antifungal activity against Penicillium chrysogenum NCIM 738 after 48 hrs by NCCLS agar well diffusion method; format: functional; conditions: NCIM 738, 48 h; outline: as §3
Escherichia coli = experiment: Antibacterial activity against Escherichia coli NCIM 2065 after 24 hrs by NCCLS agar well diffusion method; format: functional; conditions: NCIM 2065, 24 h; outline: as §2
Pseudomonas aeruginosa = experiment: Antibacterial activity against Pseudomonas aeruginosa NCIM 2036 after 24 hrs by NCCLS agar well diffusion method; format: functional; conditions: NCIM 2036, 24 h; outline: as §2
Rattus norvegicus [2] = experiment: Antihyperglycemic activity in po dosed streptozotocin-induced type 2 diabetic Wistar albino rat assessed as reduction in plasma glucose level by glucometer; format: functional, organism-based; outline: as §1
Proteus vulgaris = experiment: Antibacterial activity against Proteus vulgaris NCIM 2813 after 24 hrs by NCCLS agar well diffusion method; format: functional; conditions: NCIM 2813, 24 h; outline: as §2
Bacillus subtilis = experiment: Antibacterial activity against Bacillus subtilis NCIM 2063 after 24 hrs by NCCLS agar well diffusion method; format: functional; conditions: NCIM 2063, 24 h; outline: as §2
Artemia salina = experiment: Cytotoxicity in brine shrimps larvae assessed as mortality after 24 hrs; format: functional; conditions: read-out: ED50 (the source's name)
Outline: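 Artemia salina nauplii hatched 38 h under constant aeration in sterile brine (sea salt 38 g/L, pH 8.5 with 1 N NaOH). Ten nauplii per vial were exposed to a range of compound concentrations at 37 °C for 24 h under incandescent light, alongside vehicle-treated controls. Survivors were counted, % lethality was taken from mean survivors versus control, and ED50 came from probit analysis.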

Micrococcus luteus = experiment: Antibacterial activity against Micrococcus luteus NCIM 2155 after 24 hrs by NCCLS agar well diffusion method; format: functional; conditions: NCIM 2155, 24 h; outline: as §2
Rattus norvegicus [3] = experiment: Antihyperglycemic activity in streptozotocin-induced type 2 diabetic Wistar albino rat assessed as reduction in plasma glucose level at 10 mg/kg, po by glucometer; format: functional; outline: as §1
Aspergillus oryzae = experiment: Antifungal activity against Aspergillus oryzae NCIM 643 after 48 hrs by NCCLS agar well diffusion method; format: functional; conditions: NCIM 643, 48 h; outline: as §3
Staphylococcus aureus = experiment: Antibacterial activity against Staphylococcus aureus NCIM 2079 after 24 hrs by NCCLS agar well diffusion method; format: functional; conditions: NCIM 2079, 24 h; outline: as §2
Bacillus pumilus = experiment: Antibacterial activity against Bacillus pumilus NCIM 2327 after 24 hrs by NCCLS agar well diffusion method; format: functional; conditions: NCIM 2327, 24 h; outline: as §2
Aspergillus niger = experiment: Antifungal activity against Aspergillus niger NCIM 548 after 48 hrs by NCCLS agar well diffusion method; format: functional; conditions: NCIM 548, 48 h; outline: as §3
Rattus norvegicus [4] = experiment: Antihyperglycemic activity in streptozotocin-induced type 2 diabetic Wistar albino rat assessed as reduction in plasma glucose level at 30 mg/kg, po by glucometer; format: functional; outline: as §1
[5] = Toxicity in mouse assessed as changes in vital functions; format: organism-based; conditions: in vivo

Structure (SMILES)	Activity (Rattus norvegicus [1])	MIC (Klebsiella pneumoniae)	MIC (Candida albicans)	MIC (Penicillium chrysogenum)	MIC (Escherichia coli)	MIC (Pseudomonas aeruginosa)	Activity (Rattus norvegicus [2])	MIC (Proteus vulgaris)	MIC (Bacillus subtilis)	EC50 (Artemia salina)	MIC (Micrococcus luteus)	Activity (Rattus norvegicus [3])	MIC (Aspergillus oryzae)	MIC (Staphylococcus aureus)	MIC (Bacillus pumilus)	MIC (Aspergillus niger)	Activity (Rattus norvegicus [4])	MTD [5]
Cc1ccc(C(=O)/C=C/c2ccc(/C=C3\SC(=O)NC3=O)cc2)cc1	28.72 mg/dL	64 mg/L (≈ 183 µM)	256 mg/L (≈ 733 µM)	64 mg/L (≈ 183 µM)	32 mg/L (≈ 91.6 µM)	32 mg/L (≈ 91.6 µM)	Dose-dependent effect	64 mg/L (≈ 183 µM)	32 mg/L (≈ 91.6 µM)	19.7 mg/L (≈ 56.3 µM)	64 mg/L (≈ 183 µM)	17.66 mg/dL	64 mg/L (≈ 183 µM)	32 mg/L (≈ 91.6 µM)	32 mg/L (≈ 91.6 µM)	256 mg/L (≈ 733 µM)	21.81 mg/dL	2000 mg/kg
Cc1ccc(O)c(C(=O)/C=C/c2ccc(/C=C3\SC(=O)NC3=O)cc2)c1	42.13 mg/dL	128 mg/L (≈ 350 µM)	128 mg/L (≈ 350 µM)	64 mg/L (≈ 175 µM)	128 mg/L (≈ 350 µM)	256 mg/L (≈ 701 µM)	Dose-dependent effect	512 mg/L (≈ 1400 µM)	128 mg/L (≈ 350 µM)	39.4 mg/L (≈ 108 µM)	512 mg/L (≈ 1400 µM)	31.76 mg/dL	64 mg/L (≈ 175 µM)	256 mg/L (≈ 701 µM)	256 mg/L (≈ 701 µM)	128 mg/L (≈ 350 µM)	37.03 mg/dL	2000 mg/kg
Nc1ccc(C(=O)/C=C/c2ccc(/C=C3\SC(=O)NC3=O)cc2)cc1	29.87 mg/dL	128 mg/L (≈ 365 µM)	128 mg/L (≈ 365 µM)	256 mg/L (≈ 731 µM)	128 mg/L (≈ 365 µM)	64 mg/L (≈ 183 µM)	Dose-dependent effect	256 mg/L (≈ 731 µM)	128 mg/L (≈ 365 µM)	28.8 mg/L (≈ 82.2 µM)	256 mg/L (≈ 731 µM)	21.34 mg/dL	128 mg/L (≈ 365 µM)	128 mg/L (≈ 365 µM)	128 mg/L (≈ 365 µM)	128 mg/L (≈ 365 µM)	24.72 mg/dL	2000 mg/kg
O=C1NC(=O)/C(=C/c2ccc(/C=C/C(=O)c3cc(OCc4ccccc4)cc(OCc4ccccc4)c3)cc2)S1	30.12 mg/dL	16 mg/L (≈ 29.2 µM)	16 mg/L (≈ 29.2 µM)	16 mg/L (≈ 29.2 µM)	32 mg/L (≈ 58.4 µM)	16 mg/L (≈ 29.2 µM)	Dose-dependent effect	32 mg/L (≈ 58.4 µM)	16 mg/L (≈ 29.2 µM)	26.8 mg/L (≈ 49 µM)	16 mg/L (≈ 29.2 µM)	21.76 mg/dL	16 mg/L (≈ 29.2 µM)	16 mg/L (≈ 29.2 µM)	16 mg/L (≈ 29.2 µM)	16 mg/L (≈ 29.2 µM)	26.87 mg/dL	2000 mg/kg
Nc1cccc(C(=O)/C=C/c2ccc(/C=C3\SC(=O)NC3=O)cc2)c1	21.66 mg/dL	256 mg/L (≈ 731 µM)	256 mg/L (≈ 731 µM)	256 mg/L (≈ 731 µM)	64 mg/L (≈ 183 µM)	128 mg/L (≈ 365 µM)	Dose-dependent effect	256 mg/L (≈ 731 µM)	256 mg/L (≈ 731 µM)	33.2 mg/L (≈ 94.7 µM)	256 mg/L (≈ 731 µM)	12.14 mg/dL	128 mg/L (≈ 365 µM)	256 mg/L (≈ 731 µM)	256 mg/L (≈ 731 µM)	64 mg/L (≈ 183 µM)	15.36 mg/dL	2000 mg/kg
O=C1NC(=O)/C(=C/c2ccc(/C=C/C(=O)c3cccnc3)cc2)S1	31.81 mg/dL	128 mg/L (≈ 381 µM)	128 mg/L (≈ 381 µM)	256 mg/L (≈ 761 µM)	128 mg/L (≈ 381 µM)	128 mg/L (≈ 381 µM)	Dose-dependent effect	256 mg/L (≈ 761 µM)	128 mg/L (≈ 381 µM)	31.4 mg/L (≈ 93.4 µM)	128 mg/L (≈ 381 µM)	19.04 mg/dL	128 mg/L (≈ 381 µM)	128 mg/L (≈ 381 µM)	128 mg/L (≈ 381 µM)	256 mg/L (≈ 761 µM)	27.86 mg/dL	2000 mg/kg
COc1cccc(C(=O)/C=C/c2ccc(/C=C3\SC(=O)NC3=O)cc2)c1	34.61 mg/dL	128 mg/L (≈ 350 µM)	128 mg/L (≈ 350 µM)	256 mg/L (≈ 701 µM)	128 mg/L (≈ 350 µM)	128 mg/L (≈ 350 µM)	Dose-dependent effect	256 mg/L (≈ 701 µM)	128 mg/L (≈ 350 µM)	18.7 mg/L (≈ 51.2 µM)	256 mg/L (≈ 701 µM)	16.41 mg/dL	256 mg/L (≈ 701 µM)	128 mg/L (≈ 350 µM)	128 mg/L (≈ 350 µM)	64 mg/L (≈ 175 µM)	28.73 mg/dL	2000 mg/kg
O=C1NC(=O)/C(=C/c2ccc(/C=C/C(=O)c3cccc([N+](=O)[O-])c3)cc2)S1	16.56 mg/dL	256 mg/L (≈ 673 µM)	512 mg/L (≈ 1350 µM)	256 mg/L (≈ 673 µM)	128 mg/L (≈ 337 µM)	128 mg/L (≈ 337 µM)	Dose-dependent effect	512 mg/L (≈ 1350 µM)	256 mg/L (≈ 673 µM)	56.1 mg/L (≈ 147 µM)	256 mg/L (≈ 673 µM)	11.18 mg/dL	128 mg/L (≈ 337 µM)	128 mg/L (≈ 337 µM)	256 mg/L (≈ 673 µM)	256 mg/L (≈ 673 µM)	14.72 mg/dL	2000 mg/kg
O=C1NC(=O)/C(=C/c2ccc(/C=C/C(=O)c3ccc(Cl)cc3)cc2)S1	36.17 mg/dL	16 mg/L (≈ 43.3 µM)	64 mg/L (≈ 173 µM)	64 mg/L (≈ 173 µM)	32 mg/L (≈ 86.5 µM)	32 mg/L (≈ 86.5 µM)	Dose-dependent effect	32 mg/L (≈ 86.5 µM)	32 mg/L (≈ 86.5 µM)	12.1 mg/L (≈ 32.6 µM)	64 mg/L (≈ 173 µM)	26.74 mg/dL	64 mg/L (≈ 173 µM)	32 mg/L (≈ 86.5 µM)	16 mg/L (≈ 43.3 µM)	64 mg/L (≈ 173 µM)	32.38 mg/dL	2000 mg/kg
O=C1NC(=O)/C(=C/c2ccc(/C=C/C(=O)c3ccc4c(c3)Cc3ccccc3-4)cc2)S1	52.81 mg/dL	256 mg/L (≈ 604 µM)	256 mg/L (≈ 604 µM)	512 mg/L (≈ 1210 µM)	128 mg/L (≈ 302 µM)	128 mg/L (≈ 302 µM)	Dose-dependent effect	512 mg/L (≈ 1210 µM)	256 mg/L (≈ 604 µM)	39.7 mg/L (≈ 93.6 µM)	512 mg/L (≈ 1210 µM)	39.83 mg/dL	256 mg/L (≈ 604 µM)	256 mg/L (≈ 604 µM)	256 mg/L (≈ 604 µM)	256 mg/L (≈ 604 µM)	44.62 mg/dL	2000 mg/kg
COc1ccc(C(=O)/C=C/c2ccc(/C=C3\SC(=O)NC3=O)cc2)cc1	48.71 mg/dL	64 mg/L (≈ 175 µM)	128 mg/L (≈ 350 µM)	128 mg/L (≈ 350 µM)	32 mg/L (≈ 87.6 µM)	64 mg/L (≈ 175 µM)	Dose-dependent effect	64 mg/L (≈ 175 µM)	64 mg/L (≈ 175 µM)	16.2 mg/L (≈ 44.4 µM)	64 mg/L (≈ 175 µM)	33.88 mg/dL	128 mg/L (≈ 350 µM)	32 mg/L (≈ 87.6 µM)	64 mg/L (≈ 175 µM)	128 mg/L (≈ 350 µM)	37.04 mg/dL	2000 mg/kg
O=C1NC(=O)/C(=C/c2ccc(/C=C/C(=O)c3ccc(O)cc3)cc2)S1	37.12 mg/dL	128 mg/L (≈ 364 µM)	512 mg/L (≈ 1460 µM)	512 mg/L (≈ 1460 µM)	128 mg/L (≈ 364 µM)	512 mg/L (≈ 1460 µM)	Dose-dependent effect	512 mg/L (≈ 1460 µM)	256 mg/L (≈ 729 µM)	36.2 mg/L (≈ 103 µM)	256 mg/L (≈ 729 µM)	21.83 mg/dL	256 mg/L (≈ 729 µM)	128 mg/L (≈ 364 µM)	128 mg/L (≈ 364 µM)	256 mg/L (≈ 729 µM)	30.21 mg/dL	2000 mg/kg
